Source: the RNAGym collection of RNA variant scans (doi:10.1126/science.aae0568)
Fewer inactive variants are shown than the library holds.

B1: tRNA (parent)
chain: GUUCCGUUGGCGUAAUGGUAACGCGUCUCCCUCCUAAGGAGAAGACUGCGGGUUCGAGUCCCGUACGGAACG

Variants of: B1
Assay: yeast fitness relative to wild type (ratio to wild type); higher = fitter; tRNA-Arg(CCU), competitive growth, 37 C, YPD
In short: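 Start and end populations of a pooled competition were compared by 100-nucleotide paired-end sequencing of gene amplicons. The Saccharomyces cerevisiae strains carried tRNA-Arg(CCU) gene variants at the native genomic locus, synthesised with a 3% per-site mutation rate at 69 sites, and competed in YPD at 37°C for 24 hours in six parallel replicates. Darwinian fitness relative to wild type was based on the change in genotype frequencies. Genotypes required ≥ 100 starting reads, and estimates < 0.5 were set to 0.5.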

Variant	yeast fitness
U26A U35C A45U	0.746
U26G C31U	1.02
U26G C31A	0.804
U26G A40G U59G C62A	≤ 0.5
U26C C29A C30A A45U	0.582
C27A A36U	0.802
U26C C46G C62G U64C G67U	≤ 0.5
U26G G39A C46G G68A	0.522
U26C C30G C61U A70G	0.689
U26G A36G A70G	0.652
U26C G41A U47C C61G C62U	≤ 0.5
U26A G44C G67U	0.593
C27A A42G	0.791
C27A A42C	0.751
U26C	0.988
U26G	0.971
U26C G50C	0.732
U26C G50U	0.733
U26C A37G	0.634
C27A A42U G67C	0.613
C27A A42C G67C A69C	≤ 0.5
U26G C55G A65C A70U	≤ 0.5
U26G G58C	0.696
U26G G58A	0.881

Variant	yeast fitness
U26C C33G A42C	0.537
U26G A69U	0.919
U26G A45U	0.789
U26A U54A A70U	0.69
U26G G44A A69U	0.673
U26G U35A	0.589
U26G U35C	0.657
U26A U28A C31U C55U C66G	≤ 0.5
U26G A36C C66A	≤ 0.5
C27A A36C A40G C62A	≤ 0.5
U26C A37C A40C A57C U64G	0.614
U26C G39A	0.698
U26C A42C A70C	0.757
U26C C46G C62G G67U	≤ 0.5
U26C U32C U47C G50A C61U U64A	≤ 0.5
U26G C27G C33U G39C C49U	≤ 0.5
U26A U59A	0.822
U26G C31G A36U G41A A45C	≤ 0.5
U26A G52A A70U	≤ 0.5
U26A U54G	0.531
U26A U54C	0.817
U26C A37U U54A	≤ 0.5
U26A U28A C31U G51A	≤ 0.5
U26C A40U	0.846

Variant	yeast fitness
U26C A40C	0.941
U26G U59G	0.704
U26G U59A	0.663
C27A A42C C60U	≤ 0.5
U26C C33U C55U C60U	≤ 0.5
U26G U28A U53A	≤ 0.5
U26C C30G G41A U64C	≤ 0.5
U26G A36U U47G	0.626
U26C C31G A43C	0.78
U26C C62U	0.823
U26C C29G A69U	0.572
U26G C61U	0.864
U26C G63C	0.76
U26C C31U C49U C66G	≤ 0.5
U26G A36G G68A A69G	0.626
U26C G48A A57G C61G	0.501
U26C U53A	0.706
C27A A65G	1.02
C27A A65C	0.878
U26G C61U G63C A65G	0.799
U26C C27G C34U A37U A43G A45G	≤ 0.5
C27A C29U C46A	0.684
C27A A45C G50C A65C	≤ 0.5
C27A A45U G56A C60U	≤ 0.5

Variant	yeast fitness
U26A G41C C66A A70C	0.663
U26A U32C C49G	0.575
U26C C33A A40U	0.668
C27A A45G	0.874
C27A A45C	0.796
U26G C27G U32A A40U	≤ 0.5
U26A G39C	0.751
U26A U53G	0.704
U26A U53A	0.557
U26C G56C A57C	≤ 0.5
C27A A40G C46G C62G	0.687
U26C C46G G63A	≤ 0.5
C27A A36U A37U A65U A70G	≤ 0.5
U26C U32A C34U G38C G51A A57C C66U	0.66
U26A G44C A65G	0.573
U26C C61A C66U	0.525
U26G C27U A70U	≤ 0.5
C27A A42U G67C A69C	0.726
U26C C34U G44C U47G	≤ 0.5
U26A U35A G48C	≤ 0.5
U26C C33G	0.632
U26C C33U	0.676
C27A A40C A45U A57U A70U	0.588
U26C G51C	0.663

Variant	yeast fitness
U26C A69U	0.906
U26G A43G	0.895
U26G C31U C62U	0.695
U26C A37G A69U	0.665
C27A A36G C46A G50A G51C	≤ 0.5
U26C G56A	0.895
U26C G52A A70C	≤ 0.5
U26A C55A A57U	≤ 0.5
U26C G52A	0.748
U26A G44C C62A	0.598
U26A G44C C62U	0.622
U26C U53C G58A	0.686
U26C G44A A70U	0.657
U26A U47C	0.994
U26A U47G	0.661
C27A A42G U54C	≤ 0.5
U26A U28A C31U G67A	≤ 0.5
C27A C30A A43C C62G	≤ 0.5
U26G A45G C46U G50A U53G C66U A69U	≤ 0.5
U26C A40U C60U A69C	0.535
C27A A40C A43G	≤ 0.5
U26G C46G C55G	≤ 0.5
C27A C30G C49U G56C C66U	≤ 0.5
U26G C60A	0.593

Variant	yeast fitness
C27A A37C	0.597
C27A A37G	0.737
U26G U32A G51A	≤ 0.5
U26C U32C A37G C49G	≤ 0.5
U26C C29G C49U A69U	0.588
U26C A36C U64A A70C	≤ 0.5
U26A U32A	0.805
U26A U32C	0.936
U26C G38A A43C A65C	≤ 0.5
U26C U32A C34U G38C G51A A57C A65C	≤ 0.5
U26C A36C G56C	0.633
U26A G44C G68C	0.563
U26C G41C C46A	0.627
U26G U35A G41A C46U G68A	≤ 0.5
U26G A37C A42G G44C A45G	≤ 0.5
U26A G44C	0.886
U26C U35A U47A U54A	≤ 0.5
U26C C30G U64C	0.703
U26C C46A U47G G50A A69U	≤ 0.5
U26C A70U	0.926
U26C A70C	0.797
U26G G56A G67A	0.529
U26C A43U	0.884
U26G C27G U47A C62U	≤ 0.5

Variant	yeast fitness
C27A A45G G68C	≤ 0.5
U26C C62U G67A	0.542
U26C C27G C34U A37U A43G A45G A57G	≤ 0.5
C27A A43C U47C	0.594
U26C G39C C55A C60G	≤ 0.5
C27A C30U A57C C62U	≤ 0.5
U26A C61A	0.656
U26A C61U	0.817
U26A G63A	0.86
U26A G63C	0.683
U26C C46A C61U G67A	≤ 0.5
U26A G41U C55U	≤ 0.5
C27A A36U A37U	0.638
U26C C29G C49U	≤ 0.5
U26C A57C	0.611
U26G G67A	0.81
U26G A45U G50A C55A	≤ 0.5
C27A A36C A42U U64G	≤ 0.5
U26C G44C	0.77
U26C G44A	0.945
C27A A40C	0.775
C27A A40G	0.843
U26C U47G G50C C66A	0.685
